Hits are enriched below; roughly 4.9% of the tested compounds scored in any of these assays.
HSF1 inh = HSF1 inhibition. 300,000 tested, 0.77% active. NIH3T3-HGL HSE-luciferase, MG132-induced, luminescence 8 h; stronger effect = lower value. activity change, negative = inhibition, % at 7.5 µM (by protocol). AID 2098;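 active = more than half of replicate wells show activity change below -50%, luminescence cut by over half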;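 note: luciferase reports HSF-1 transcriptional activity via heat shock element; 0% = median of DMSO wells and -100% = zero luminescence signal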
CHT PAM = allosteric activators of human choline transporter CHT; CHT-expressing cells, membrane potential dye, choline EC20; stronger effect = higher value; LV-AA mutant CHT in HEK293 cells; B-score at 10 µM; Q9GZV3; 310,000 tested, 0.49% active;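 active = initial fluorescence not abnormally high and integrated response B-score, plate-corrected, over 3 SD above library mean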
Target sequence (Q9GZV3 whole entry, looked up): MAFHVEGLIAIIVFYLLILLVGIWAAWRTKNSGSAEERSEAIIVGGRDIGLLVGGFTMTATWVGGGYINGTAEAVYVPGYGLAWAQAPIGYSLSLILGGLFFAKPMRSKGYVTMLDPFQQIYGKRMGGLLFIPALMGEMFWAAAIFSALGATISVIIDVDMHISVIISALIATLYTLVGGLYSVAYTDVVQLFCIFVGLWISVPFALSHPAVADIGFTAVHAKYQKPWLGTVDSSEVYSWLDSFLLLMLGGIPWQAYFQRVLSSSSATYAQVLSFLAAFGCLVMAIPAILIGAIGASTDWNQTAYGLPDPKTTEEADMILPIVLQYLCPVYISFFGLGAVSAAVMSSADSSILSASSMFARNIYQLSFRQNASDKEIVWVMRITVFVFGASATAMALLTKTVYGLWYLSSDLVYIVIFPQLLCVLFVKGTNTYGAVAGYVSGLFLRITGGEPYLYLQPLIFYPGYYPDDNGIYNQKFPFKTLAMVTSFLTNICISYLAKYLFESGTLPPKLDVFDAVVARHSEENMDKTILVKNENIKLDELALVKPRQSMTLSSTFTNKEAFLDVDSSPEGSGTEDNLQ
CHT inh = human CHT choline transport inhibition | B-score at 10 µM | 310,000 tested, 0.86% active | CHT-expressing cells, membrane potential dye, choline response; stronger effect = lower value;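 active = B-score over 3 SD under the library average, and starting fluorescence ratio not unusually high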;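 note: choline stimulus applied at its EC90 after an EC20 pre-addition; B-score computed on integrated fluorescence ratio after choline addition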
PHOSPHO1 block = blocks human PHOSPHO1 phosphatase activity; recombinant PHOSPHO1, absorbance phosphatase assay; inhibition, % at 13.3 µM; 290,000 tested, 1.1% active; in the data active = inhibition above about 60%
Lipid droplet = modulators of hepatic lipid droplet formation | inhibition, % at 6.5 µM | 240,000 tested, 0.4% active | AML12 mouse hepatocytes, oleate lipid droplets, BODIPY imaging;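 active = lipid droplet intensity inhibited by at least 50%, with more than 500 cells counted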
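Assay system: AML12 mouse liver cells | Compound: 6.5 µM single-point dosing | Schedule: Overnight exposure | Technique: Fluorescence imaging, 20x objective, two fields per well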
HSF-1 act = increases HSF-1 driven luciferase reporter signal. NIH3T3-HGL HSF-1 luciferase reporter, MG132, 8 h; 100% = twice DMSO control signal. 300,000 tested, 1.7% active. activation, % at 9 µM. AID 504408;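 active = mean replicate activation of at least 50% with a set share of replicates each reaching 50%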;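 note: 0% = median of the neutral control wells and 100% = twice that signal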
Active calls of the source: *; i = inactive; ? = inconclusive; . = no result shown.

SMILES | HSF1 inh | CHT PAM | CHT inh | PHOSPHO1 block | Lipid droplet | HSF-1 act
NC(=S)N/N=C/c1ccc(-c2cc(Cl)ccc2Cl)o1 | -0.5 | i | i | 93.1* | 0.1 | -5.7
CCc1ccc2c(c1)c1nc(C)sc1n2CC | 8.8 | i | i | 91.5* | . | 6.2
Cc1ccc(C(=O)Nc2ccc3c(c2)CCC3)o1 | 32.2 | i | i | -24.6 | -10.1 | 63.2*
Cc1nc(-c2ccc(Cl)cc2)sc1C1(C)CC(c2cccc(Cl)c2)=NO1 (configuration not stated) | 0.0 | i | i | -69.3 | -2.4 | -11.5
CCCC(=O)Nc1nc(C)c(-c2csc(Nc3ccccc3OC)n2)s1 | -4.1 | i | i | 86.5* | . | 3.4
CC(=O)Nc1ccc(NC(=O)c2c([N+](=O)[O-])cnn2C)cc1 | -0.2 | i | i | -13.2 | -1.2 | 3.1
O=[N+]([O-])c1ccc(Sc2ccccc2Cl)nc1 | -0.1 | i | i | 96.9* | -5.6 | 3.6
Cc1ccc(CCNC(=O)C2CCN(S(=O)(=O)c3ccc4c(c3)NC(=O)C(C)S4)CC2)cc1 (configuration not stated) | 6.8 | i | i | 29.0 | -18.5 | 15.4
CC(NC(=O)c1cc(-c2ccccc2)nc2ccccc12)C1CCCO1 (configuration not stated) | 7.3 | i | i | 23.6 | -5.4 | 52.1*
C=C(C)CNC(=S)Nc1nc2c(cc1C(=O)OCC)CCCC2 | 35.9 | . | . | 0.2 | 3.4 | 59.8*
Cc1cc(N(C)C)c(C#N)c(NCc2ccccc2)n1 | 50.2 | i | i | -7.5 | . | 93.2*
COc1ccc(C(=O)Cc2ccc(F)cc2)c(OC)c1 | 15.2 | i | i | -0.9 | -0.9 | ?
CCCCOc1ccc(-c2nnc(-c3ccncc3)o2)cc1 | 13.2 | i | i | 1.8 | . | 26.0
COc1cccc(C(=O)COC(=O)c2cccs2)c1 | 24.6 | i | i | 41.8 | 1.8 | 20.8
CN(C(=O)CSc1nnc(Cc2cccc3ccccc23)n1N)C1CCS(=O)(=O)C1 (configuration not stated) | . | i | i | 88.2* | 0.8 | .
Cc1ccc(S(=O)(=O)Oc2cccc(/C=N/Nc3ccc(C(=O)O)cc3)c2)cc1 | -7.7 | i | i | 35.7 | -3.2 | 1.2
CC1CN(C(=O)CN2C(=O)c3ccccc3S2(=O)=O)CC(C)O1 (configuration not stated) | -2.9 | i | i | 14.4 | . | 5.9
CCOCCCNC(=O)C1CCN(Cc2cccc(OCc3ccccc3)c2)CC1 | -6.2 | i | i | 23.5 | -2.8 | 22.7
Cc1cc(C)c(S(=O)(=O)Nc2cccc(/C=C/C(=O)O)c2)c(C)c1 | 41.1 | i | i | 0.7 | -2.9 | 82.6*
CCOC(=O)c1ccc(NC(=S)NC(=O)c2nn(CC)cc2Br)cc1 | -2.7 | i | i | 17.2 | -8.7 | 1.3
CCCCS/C(N)=N/N=C/c1ccccc1O | 25.8 | i | i | 6.4 | 28.2 | 86.6*
CN(C)c1ccc(/C=N/NC(=S)NCc2ccccc2)cc1 | 15.6 | i | i | 15.3 | . | 55.3*
CS(=O)(=O)n1nc(OC(=O)c2cc(Br)ccc2Cl)cc1N | -7.6 | i | i | 32.0 | 17.6 | 1.7
O=C(/C=C/c1ccc([N+](=O)[O-])s1)N1CCCCC1 | 45.8 | i | i | 30.3 | 4.7 | 61.0*
Cn1c(-c2sc3cc(C(F)(F)F)cnc3c2-c2cccnc2)n[nH]c1=S | -85.4* | i | i | 92.0* | 8.3 | -88.0
SMILES | HSF1 inh | CHT PAM | CHT inh | PHOSPHO1 block | Lipid droplet | HSF-1 act
CCc1ccc(NS(=O)(=O)c2cccc3nsnc23)cc1 | 7.2 | i | i | 24.8 | -18.9 | -10.8
COc1ccc(S(=O)(=O)N(C)CC(=O)N2CCC(C(N)=O)CC2)cc1Cl | 25.2 | i | i | -6.1 | -5.4 | 66.0*
COC(=O)C1=C(C)Nc2c(c(=O)n(C)c(=O)n2C)C1c1cccc(O)c1 (configuration not stated) | -56.6* | i | i | 33.1 | -22.3 | -67.2
C=CCOC(=O)c1ccc(-n2cnc(C)n2)nc1 | -4.8 | i | i | 43.9 | 13.9 | 2.7
CCc1ccc(C(=O)CSc2n[nH]c(C)n2)cc1 | 0.2 | i | i | 101.7* | . | 5.4
COc1cccc(NC(=O)CN(C)C(=O)CSc2ncnc3sc(C)c(C)c23)c1 | -7.2 | i | i | . | . | -5.6
CCN1CCN(c2cc(C)c3cc(NC(=S)N4CCN(c5ccccc5)CC4)ccc3n2)CC1 | -3.2 | i | i | -16.9 | 7.1 | 0.1
CN1CCN(C(=O)c2ccc3c(Cl)c4c(nc3c2)CCCC4)CC1 | 108.2 | i | i | 14.6 | -27.1 | 136.1*
Cc1ccc(S(=O)(=O)N2CCCCC2)cc1C(=O)NCCC1=CCCCC1 | 10.5 | i | i | . | . | -7.4
O=C(NC(=S)Nc1ccccc1Cl)c1csnn1 | 7.9 | i | i | 65.0* | . | 36.5
Clc1ccccc1CSc1nnc(-c2ccncc2)o1 | 8.8 | i | i | 41.9 | . | ?
CCOCc1cnc(C)nc1NCC(=O)c1c(C)[nH]c2ccc(OC)cc12 | -6.5 | i | i | 63.7* | 10.3 | -13.4
COc1ccc(O)c(C2=Nc3ccccc3N=C(c3cccs3)C2)c1 | -63.0* | i | i | -9.3 | -2.5 | -72.2
Cc1ccc(C(=O)Cc2cc3ccccc3oc2=O)c(C)c1 | 58.6 | i | i | 13.4 | 11.5 | 85.5*
COC(=O)C[C@](O)(CCCC(C)(C)O)C(=O)O[C@@H]1C(OC)=C[C@]23CCCN2CCc2cc4c(cc2[C@H]13)OCO4 | -73.1* | i | i | . | . | -75.9
COc1ccccc1NC(=S)NCC1CCC(CNC(=S)Nc2ccccc2OC)CC1 (configuration not stated) | 0.0 | i | i | 20.3 | -16.0 | 9.2
O=C(NCCCN1CCCCCC1)c1ccc2c(Cl)c3c(nc2c1)CCCC3 | 5.6 | i | i | 11.2 | -1.6 | -9.3
O=C(Nc1ccc(F)c(F)c1)c1cc(S(=O)(=O)N2CCN(c3ccccn3)CC2)ccc1F | 13.8 | i | i | 8.2 | 4.9 | 22.9
Cc1ccc(-c2nc3ncccn3c2NC2CCCC2)o1 | 3.5 | i | i | 17.0 | 3.6 | -6.9
CC(C)(C)c1ccc2c(c1)OC(C(=O)N/N=C\c1ccc[nH]1)CO2 (configuration not stated) | -73.3* | i | i | 54.7 | 29.7 | -74.6
CC(NC(=O)c1sc2ccccc2c1Cl)C1CCCO1 (configuration not stated) | 23.2 | i | i | -27.0 | 12.7 | 68.8*
Cn1nccc1C(=O)N1CCCC(N2CCN(Cc3ccc4c(c3)OCO4)CC2)C1 (configuration not stated) | -9.0 | i | i | 61.0* | -67.4 | -2.7
C(=N\Nc1nc2ccccc2s1)/c1ccccn1 | -86.7* | i | i | 23.1 | -42.1 | -88.3
COc1ccc(S(=O)(=O)N2CCCOC2CNC(=O)C(=O)NCCCn2ccnc2)cc1 (configuration not stated) | 3.2 | i | i | 60.9* | -10.4 | -11.5

Screening data (PubChem)
